This note sets out measurements from ChEMBL document CHEMBL4825680, “Structure-based discovery of potent and selective small-molecule inhibitors targeting signal transducer and activator of transcription 3 (STAT3)” (Eur J Med Chem, 2021).

The test system of one data set is MDA-MB-231. Nature of the data set: Antiproliferative activity against human MDA-MB-231 cells. In kind it is functional, cell-based.
Data set [1] concerns the target T1, Signal transducer and activator of transcription 1-alpha/beta (Homo sapiens) (UniProt P42224).
T1 sequence (whole entry): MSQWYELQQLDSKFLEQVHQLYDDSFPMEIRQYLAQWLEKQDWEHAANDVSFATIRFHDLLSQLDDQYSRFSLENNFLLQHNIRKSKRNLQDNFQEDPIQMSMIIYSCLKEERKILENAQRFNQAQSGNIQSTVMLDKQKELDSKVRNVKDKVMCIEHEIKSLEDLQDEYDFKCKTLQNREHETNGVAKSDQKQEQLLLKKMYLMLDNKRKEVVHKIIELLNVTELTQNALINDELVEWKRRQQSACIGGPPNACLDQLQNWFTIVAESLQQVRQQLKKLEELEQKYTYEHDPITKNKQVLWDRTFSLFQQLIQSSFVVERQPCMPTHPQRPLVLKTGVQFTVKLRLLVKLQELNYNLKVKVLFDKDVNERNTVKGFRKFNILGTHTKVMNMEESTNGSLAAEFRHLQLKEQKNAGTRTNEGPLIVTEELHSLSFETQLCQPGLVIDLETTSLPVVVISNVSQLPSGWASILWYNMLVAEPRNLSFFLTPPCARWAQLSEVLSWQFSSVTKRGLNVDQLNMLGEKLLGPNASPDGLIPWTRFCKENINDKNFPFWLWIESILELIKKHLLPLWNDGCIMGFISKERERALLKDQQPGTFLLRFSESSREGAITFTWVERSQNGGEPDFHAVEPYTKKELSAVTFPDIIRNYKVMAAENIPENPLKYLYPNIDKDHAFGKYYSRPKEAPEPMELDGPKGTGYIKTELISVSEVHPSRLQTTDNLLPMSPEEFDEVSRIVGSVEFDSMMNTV
Nature of the data set: Inhibition of STAT1 phosphorylation at Y701 residue in human MDA-MB-231 cells at 0.3 to 3 uM after 3 hrs by Western blotting analysis. In kind it is cell-based. The note with it: dose 0.3-3 µM.

Data set [2] has as its target Signal transducer and activator of transcription 3 (Homo sapiens, UniProt P40763). Put plainly: Inhibition of STAT3 in human MDA-MB-468 cells assessed as downregulation of c-Myc expression at 0.3 to 3 uM after 24 hrs by western blot analysis. In kind it is cell-based. Particulars: dose 0.3-3 µM. Summed up: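 TNBC cells given vehicle (0.1% DMSO) or graded compound levels for 24 h, lysed in RIPA with PMSF and phosphatase inhibitors. BCA-quantified lysate (20–50 µg) run on SDS-PAGE, transferred to PVDF, blocked in 5% BSA. Probed overnight at 4 °C for Bcl-xL, Mcl-1 and c-Myc, with β-actin. HRP secondary, ECL detection. Three independent experiments.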

Data set [3] in a line: Induction of apoptosis in human MDA231-LM2-4175 cells assessed as early apoptotic cells at 3 uM after 48 hrs by Annexin-V-FITC/propidium iodide staining based flow cytometric analysis (reference value: 2.49%). It counts as functional.
Data set [4] concerns MDA-MB-468. Nature of the data set: Induction of apoptosis in human MDA-MB-468 cells assessed as viable cells at 1 uM after 48 hrs by Annexin-V-FITC/propidium iodide staining based flow cytometric analysis (reference value: 95.5%). It counts as functional. The note with it: read-out: Activity.
Data set [5] has as its system MDA-MB-468. Nature of the data set: Induction of apoptosis in human MDA-MB-468 cells assessed as early apoptotic cells at 1 uM after 48 hrs by Annexin-V-FITC/propidium iodide staining based flow cytometric analysis (reference value: 2.66%). In kind it is functional.
In data set [6] the test system is MDA-MB-468. Nature of the data set: Induction of apoptosis in human MDA-MB-468 cells assessed as increase in caspase-7 cleavage at 1 uM after 48 hrs by Western blot analysis. In kind it is functional, cell-based. Summed up:
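Cells were treated with vehicle (0.1% DMSO) or compound, then analysed by western blot of RIPA lysates (20–50 μg protein, SDS-PAGE, PVDF) for PARP and cleaved caspase-7, with β-actin as loading control. Three independent experiments.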

Another data set relates to HCC70. Put plainly: Inhibition of cell migration in human HCC70 cells incubated for 12 to 96 hrs by wound healing assay. It counts as functional, cell-based. The note with it: dose 0.3-3 µM, time 12-96 hrs. In short, it runs like this: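 Confluent monolayer (0.8–1.2×10^6 cells/well) scratched with a pipette tip, then treated with 0–3 µM compound until vehicle cells filled the gap. Imaged by microscope after about 12–96 h. Triplicate.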

In data set [7] the test system is MDA-MB-468. Nature of the data set: Inhibition of cell invasion in human MDA-MB-468 cells incubated for 12 hrs by crystal violet staining based transwell assay. It counts as functional. The note with it: dose 1-3 µM. In short, it runs like this:
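Cells seeded at 1.5×10^4–3×10^4 per well in the upper chamber of 8.0 µm pore Transwell inserts and treated with graded compound for 12 h. Non-invading cells removed with cotton. Invaded cells fixed in 4% paraformaldehyde, stained with crystal violet, photographed and counted. Triplicate.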

A short description of data set [8]: Antitumor activity against human MDA231-LM2-4175 cells xenografted in mouse assessed as tumor growth inhibition at 15 mg/kg, iv administered once daily for 20 days. It counts as functional. The note with it: MDA231-LM2-4175, iv, 480 h, time 20 day, read-out: TGI.
Another data set has as its system MDA231-LM2-4175. Nature of the data set: Antitumor activity against human MDA231-LM2-4175 cells xenografted in mouse assessed as reduction in Bcl-xL expression at 5 to 15 mg/kg, iv administered once daily for 20 days by Western blotting analysis. In kind it is functional, organism-based. The note with it: dose 5-15 mg/kg, time 20.0 day.
Data set [9] is described as follows: Toxicity in mouse xenografted with human MDA-MB-231-4175 cells assessed as morphological change in lung at 5 to 15 mg/kg, […] once daily for 20 days by HE staining based assay. In kind it is organism-based. Particulars: in vivo, iv, 480 h, dose 5-15 mg/kg, time 20 day. Summed up: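 Female NOD-SCID mice aged 4–5 weeks, given 2×10^6–3×10^6 MDA-MB-231-4175 cells subcutaneously in the flank. At about 100 mm³ tumour volume, randomised n=6/group: vehicle (PBS with 15% Cremophor EL), 5 or 15 mg/kg intraperitoneally daily. Killed at day 20; heart, liver, spleen, lung and kidney collected for morphological examination.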

Data set [10] is described as follows: Toxicity in NOD/SCID mouse xenografted with patient-derived breast cancer cells assessed as morphological change in spleen at 5 to 15 mg/kg, […] once daily for 20 days by HE staining based assay. In kind it is organism-based. Particulars: in vivo, iv, 480 h, dose 5-15 mg/kg, time 20 day. In short, it runs like this:
(§1)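 Female NOD-SCID mice implanted subcutaneously in the flank with about 2 mm³ TNBC PDX fragments. At about 100 mm³ tumour volume, randomised n=6/group: vehicle (PBS with 15% Cremophor EL), 5 or 15 mg/kg intraperitoneally daily. Killed at day 20; heart, liver, spleen, lung and kidney collected for morphological examination.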

A short description of data set [11]: Toxicity in NOD/SCID mouse xenografted with patient-derived breast cancer cells assessed as morphological change in lung at 5 to 15 mg/kg, […] once daily for 20 days by HE staining based assay. The note with it: in vivo, iv, dose 5-15 mg/kg, time 20 day. It counts as organism-based. Summed up:
as §1

Data set [12] can be described thus: Toxicity in NOD/SCID mouse xenografted with patient-derived breast cancer cells assessed as lethargy at 5 to 15 mg/kg, iv administered once daily for 20 days. Particulars: in vivo, 480 h, dose 5-15 mg/kg, time 20 day. In kind it is organism-based.

Activity calls are given as the source filed them. The rule behind the calls is not given here.

Signal transducer and activator of transcription 3, sequence (P40763 whole entry): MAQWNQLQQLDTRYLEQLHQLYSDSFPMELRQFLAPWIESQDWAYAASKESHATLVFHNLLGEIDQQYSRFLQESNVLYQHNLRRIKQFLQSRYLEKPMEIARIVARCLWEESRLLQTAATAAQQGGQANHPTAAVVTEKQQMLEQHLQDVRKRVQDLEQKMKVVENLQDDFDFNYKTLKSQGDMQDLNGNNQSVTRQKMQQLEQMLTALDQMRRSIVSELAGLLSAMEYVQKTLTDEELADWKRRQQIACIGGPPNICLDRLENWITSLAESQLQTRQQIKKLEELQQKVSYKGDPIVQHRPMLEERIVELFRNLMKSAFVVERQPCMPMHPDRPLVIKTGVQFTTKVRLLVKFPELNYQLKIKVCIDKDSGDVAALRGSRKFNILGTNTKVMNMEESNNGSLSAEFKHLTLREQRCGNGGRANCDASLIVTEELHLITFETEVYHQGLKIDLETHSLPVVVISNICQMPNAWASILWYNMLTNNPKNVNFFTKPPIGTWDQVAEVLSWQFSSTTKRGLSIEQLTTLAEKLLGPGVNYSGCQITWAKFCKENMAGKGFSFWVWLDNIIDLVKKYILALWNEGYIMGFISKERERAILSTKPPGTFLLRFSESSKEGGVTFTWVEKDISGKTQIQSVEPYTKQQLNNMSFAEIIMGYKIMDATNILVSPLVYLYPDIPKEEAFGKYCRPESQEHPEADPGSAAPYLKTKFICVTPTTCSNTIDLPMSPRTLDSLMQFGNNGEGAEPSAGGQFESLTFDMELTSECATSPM

`O=C(Cc1c(-c2ccccc2)nc2ccccn12)Nc1ccc2c(c1)S(=O)(=O)C=C2`: in the data set with MDA-MB-231, it took 1.2 µM to reach half-maximal inhibition (IC50). Also, the inhibition entry in [1] was “inactive”. Also, the inhibition result in data set [2] is “Active”. Besides, the Activity in data set [3] is on record as 9.5%; with MDA-MB-468 [5], 24%; in data set [9], “Non-Toxic”; in data set [10], “Non-Toxic”; in data set [11] it was “Non-Toxic”; in data set [12] it was “Non-Toxic”. Besides, in the data set on MDA-MB-468 [4], the viability at 1 µM was determined as 57.9%. Also, the outcome with MDA-MB-468 [6] and in the data set with MDA231-LM2-4175 was Active. Also, the inhibition result in the data set on HCC70 and in the data set on MDA-MB-468 [7] was “Dose-Dependent Effect” each time. Also, the inhibition in vivo at 15 mg/kg in data set [8] is 40.2%.
